Reference: ChEMBL document CHEMBL4014311, “Discovery of a Hepatitis C Virus NS5B Replicase Palm Site Allosteric Inhibitor (BMS-929075) Advanced to Phase 1 Clinical Studies” (J Med Chem, 2017)
Activity calls are given as the source filed them. No cut-off for these calls is given here.

Key:
Hepatitis C virus [1] = experiment: Antiviral activity against HCV genotype 1a infected in human HuH7 cells after 3 days by luciferase reporter assay; type: functional, cell-based, Hepacivirus hominis, subtype 1a; conditions: Hepatitis C virus, subtype 1a, Huh-7, 72 h; read-out: EC50
Hepatitis C virus [2] = experiment: Antiviral activity against HCV genotype 2a infected in human HuH7 cells after 3 days by luciferase reporter assay; type: functional, cell-based, Hepacivirus hominis; conditions: Huh-7, 72 h
[3] = Ratio of plasma concentration in human at 25 mg up to 14 days to EC50 for HCV genotype 1b NS5B C316N mutant infected in human HuH7 cells
Summary of the method: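 Randomized, double-blind, placebo-controlled Phase I multiple ascending dose study in healthy volunteers. Oral amorphous solid dispersion formulation, 30% drug loading, given daily for 14 days at doses up to 400 mg/day. Human plasma exposure was measured and set against the replicon EC50.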

[4] = Cmax in Sprague-Dawley rat at 6 mg/kg, po administered via gavage by LC/MS/MS analysis; type: ADME, organism-based; parameters: dose 6 mg/kg, route oral; conditions: in vivo
Summary of the method: (§1)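 Rats were fasted overnight with free access to water, then dosed by gastric gavage with an […] solution in 90:10 PEG-400/ethanol (v/v), n = 3 per group. EDTA plasma was sampled predose and at 15, 30, 45, 60 min and 2, 4, 6, 8, 24 h, then assayed by LC/MS/MS. Parameters come from noncompartmental analysis: Cmax observed directly, AUC by linear/log trapezoidal summation, F as dose-normalized PO/IV AUC ratio.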

[5] = Cmax in Sprague-Dawley rat at 6 mg/kg, po administered via gavage using docusate sodium/methocel/water formulation by LC/MS/MS analysis; type: ADME, organism-based; parameters: dose 6 mg/kg, route oral; conditions: in vivo
Summary of the method: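 Rats were fasted overnight and gavaged with a suspension of spray-dried dispersion (10% w/w drug loading in 0.02:0.5:99.48 docusate/methocel/water), n = 3 per group. Serial EDTA plasma was taken predose to 24 h and assayed by LC/MS/MS. Analysis was noncompartmental: Cmax observed, AUC by linear/log trapezoids, F from dose-normalized PO versus IV AUC.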

[6] = Half life in human liver microsomes; type: ADME, microsome
[7] = molecular target: Sodium channel protein type 5 subunit alpha (Homo sapiens, UniProt Q14524); experiment: Inhibition of Nav1.5 (unknown origin)
Chain of Sodium channel protein type 5 subunit alpha (Q14524 whole entry): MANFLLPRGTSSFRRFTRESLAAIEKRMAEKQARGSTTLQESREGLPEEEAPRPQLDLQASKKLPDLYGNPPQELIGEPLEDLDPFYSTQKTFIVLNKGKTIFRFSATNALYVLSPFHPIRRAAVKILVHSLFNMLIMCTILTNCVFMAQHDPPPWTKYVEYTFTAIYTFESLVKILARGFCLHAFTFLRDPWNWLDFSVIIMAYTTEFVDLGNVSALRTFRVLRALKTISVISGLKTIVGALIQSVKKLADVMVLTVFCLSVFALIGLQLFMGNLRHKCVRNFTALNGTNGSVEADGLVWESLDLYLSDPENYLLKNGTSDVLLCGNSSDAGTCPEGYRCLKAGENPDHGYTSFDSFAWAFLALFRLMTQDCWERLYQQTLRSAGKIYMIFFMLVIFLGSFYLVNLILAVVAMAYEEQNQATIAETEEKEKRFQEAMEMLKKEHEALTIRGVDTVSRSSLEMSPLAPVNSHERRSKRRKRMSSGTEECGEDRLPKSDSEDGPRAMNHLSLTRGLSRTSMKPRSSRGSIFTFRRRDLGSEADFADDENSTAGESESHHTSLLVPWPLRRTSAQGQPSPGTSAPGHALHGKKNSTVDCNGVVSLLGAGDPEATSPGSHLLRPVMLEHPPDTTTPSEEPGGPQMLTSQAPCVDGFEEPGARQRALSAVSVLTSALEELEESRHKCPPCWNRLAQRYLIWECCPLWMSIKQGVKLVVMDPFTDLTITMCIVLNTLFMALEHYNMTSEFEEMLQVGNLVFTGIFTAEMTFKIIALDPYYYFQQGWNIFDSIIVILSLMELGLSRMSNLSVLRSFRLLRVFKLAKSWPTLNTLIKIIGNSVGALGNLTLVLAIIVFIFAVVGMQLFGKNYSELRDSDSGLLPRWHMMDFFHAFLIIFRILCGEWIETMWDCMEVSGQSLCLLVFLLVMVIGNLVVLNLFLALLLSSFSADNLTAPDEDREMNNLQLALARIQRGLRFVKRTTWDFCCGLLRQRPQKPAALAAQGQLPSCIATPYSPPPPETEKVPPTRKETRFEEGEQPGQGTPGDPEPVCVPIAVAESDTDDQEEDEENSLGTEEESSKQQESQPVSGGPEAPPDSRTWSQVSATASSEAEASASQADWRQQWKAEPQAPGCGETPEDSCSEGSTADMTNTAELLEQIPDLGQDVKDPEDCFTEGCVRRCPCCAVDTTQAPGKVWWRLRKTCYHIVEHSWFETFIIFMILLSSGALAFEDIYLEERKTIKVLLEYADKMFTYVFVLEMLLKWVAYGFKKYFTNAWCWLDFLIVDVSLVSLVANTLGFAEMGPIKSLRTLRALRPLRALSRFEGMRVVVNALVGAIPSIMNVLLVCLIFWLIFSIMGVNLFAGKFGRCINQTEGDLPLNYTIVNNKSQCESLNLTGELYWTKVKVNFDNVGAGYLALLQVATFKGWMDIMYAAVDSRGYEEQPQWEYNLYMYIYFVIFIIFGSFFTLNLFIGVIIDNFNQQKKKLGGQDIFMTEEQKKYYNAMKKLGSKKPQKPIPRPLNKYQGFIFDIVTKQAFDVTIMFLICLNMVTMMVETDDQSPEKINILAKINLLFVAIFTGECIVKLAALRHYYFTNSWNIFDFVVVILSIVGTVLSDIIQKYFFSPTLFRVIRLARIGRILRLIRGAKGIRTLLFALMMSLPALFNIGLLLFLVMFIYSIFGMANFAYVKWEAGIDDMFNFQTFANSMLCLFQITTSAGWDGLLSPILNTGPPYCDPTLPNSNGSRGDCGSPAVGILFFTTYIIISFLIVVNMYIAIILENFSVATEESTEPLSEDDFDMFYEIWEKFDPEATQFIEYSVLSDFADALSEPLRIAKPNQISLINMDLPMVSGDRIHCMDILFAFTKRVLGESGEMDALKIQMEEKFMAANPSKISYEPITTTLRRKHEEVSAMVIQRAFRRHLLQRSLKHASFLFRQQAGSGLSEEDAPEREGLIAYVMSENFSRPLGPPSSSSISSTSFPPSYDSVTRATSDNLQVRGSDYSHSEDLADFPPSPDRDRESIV

[8] = molecular target: Voltage-gated inwardly rectifying potassium channel KCNH2 (Homo sapiens, UniProt Q12809); experiment: Inhibition of human ERG by patch clamp assay
Chain of Voltage-gated inwardly rectifying potassium channel KCNH2 (Q12809 whole entry): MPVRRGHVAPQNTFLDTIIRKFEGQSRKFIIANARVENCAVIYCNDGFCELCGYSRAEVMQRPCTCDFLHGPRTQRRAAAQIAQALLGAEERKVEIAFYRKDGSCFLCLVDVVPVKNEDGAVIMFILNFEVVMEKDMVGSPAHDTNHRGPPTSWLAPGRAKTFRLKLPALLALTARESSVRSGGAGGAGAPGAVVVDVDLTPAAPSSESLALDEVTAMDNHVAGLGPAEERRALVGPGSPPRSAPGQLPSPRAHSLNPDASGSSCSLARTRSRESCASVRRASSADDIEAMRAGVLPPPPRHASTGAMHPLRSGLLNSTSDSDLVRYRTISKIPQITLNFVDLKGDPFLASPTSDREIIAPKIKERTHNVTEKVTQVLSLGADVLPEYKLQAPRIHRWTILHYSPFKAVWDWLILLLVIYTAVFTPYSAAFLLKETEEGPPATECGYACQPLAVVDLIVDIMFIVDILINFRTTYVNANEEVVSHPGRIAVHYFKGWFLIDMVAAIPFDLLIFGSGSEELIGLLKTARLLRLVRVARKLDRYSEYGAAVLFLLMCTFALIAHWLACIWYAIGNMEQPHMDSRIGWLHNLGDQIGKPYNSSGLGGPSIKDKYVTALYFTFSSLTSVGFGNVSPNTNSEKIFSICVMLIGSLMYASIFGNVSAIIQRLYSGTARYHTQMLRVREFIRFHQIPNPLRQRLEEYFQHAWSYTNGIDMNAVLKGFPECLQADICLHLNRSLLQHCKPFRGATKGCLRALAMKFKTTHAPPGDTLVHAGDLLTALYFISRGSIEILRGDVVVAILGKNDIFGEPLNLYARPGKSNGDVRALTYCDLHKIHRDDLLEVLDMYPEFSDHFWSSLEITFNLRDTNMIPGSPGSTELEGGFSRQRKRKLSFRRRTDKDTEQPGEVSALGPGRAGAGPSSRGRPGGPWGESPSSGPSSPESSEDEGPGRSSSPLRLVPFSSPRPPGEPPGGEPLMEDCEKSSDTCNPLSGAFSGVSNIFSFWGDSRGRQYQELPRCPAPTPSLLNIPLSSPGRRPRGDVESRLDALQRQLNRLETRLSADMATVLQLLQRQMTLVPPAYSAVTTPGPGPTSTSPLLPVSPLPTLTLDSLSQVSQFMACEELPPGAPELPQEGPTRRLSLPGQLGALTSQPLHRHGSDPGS

Hepatitis C virus [9] = experiment: Ratio of EC50 for HCV genotype 1b infected in human HuH7 cells in presence of 40% human serum to EC50 for HCV genotype-1b infected in human HuH7 cells; type: functional, Hepacivirus hominis
[10] = Protein binding in rat serum; type: ADME, cell-free; conditions: read-out: PB (converted)
Hepatitis C virus [11] = experiment: Antiviral activity against HCV genotype 3a infected in human HuH7 cells after 3 days by luciferase reporter assay; type: functional, cell-based, Hepacivirus hominis; conditions: Huh-7, 72 h
Hepatitis C virus [12] = experiment: Ratio of EC50 for HCV genotype 1a infected in human HuH7 cells in presence of 40% human serum to EC50 for HCV genotype 1a infected in human HuH7 cells; type: functional, Hepacivirus hominis, subtype 1a
[13] = Half life in dog liver microsomes; type: ADME, Canis lupus familiaris, microsome
[14] = Cytotoxicity against human HepG2 cells; type: cell-based
[15] = Tmax in Sprague-Dawley rat at 6 mg/kg, po administered via gavage using docusate sodium/methocel/water formulation by LC/MS/MS analysis; type: ADME, organism-based; conditions: in vivo
Summary of the method: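 Fasted rats gavaged at 6 mg/kg with a spray-dried dispersion suspension (10% w/w drug loading in 0.02:0.5:99.48 docusate/methocel/water). Serial plasma samples predose and at 15, 30, 45, 60 min and 2, 4, 6, 8, 24 h; n = 3. Plasma analyzed by LC/MS/MS. Tmax read directly from observed concentrations.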

[16] = Effective permeability across apical to basolateral side in human Caco2 cells; type: ADME, cell-based; conditions: Caco-2, read-out: Peff
[17] = Lipophilicity, log D of the compound at pH 6.5 by shake flask method; type: physicochemical; conditions: buffer
Cytochrome P450 3A4 = Cytochrome P450 3A4 (Homo sapiens, UniProt P08684); experiment: Inhibition of microsomal CYP3A4 (unknown origin); type: ADME
Chain of Cytochrome P450 3A4 (P08684 whole entry): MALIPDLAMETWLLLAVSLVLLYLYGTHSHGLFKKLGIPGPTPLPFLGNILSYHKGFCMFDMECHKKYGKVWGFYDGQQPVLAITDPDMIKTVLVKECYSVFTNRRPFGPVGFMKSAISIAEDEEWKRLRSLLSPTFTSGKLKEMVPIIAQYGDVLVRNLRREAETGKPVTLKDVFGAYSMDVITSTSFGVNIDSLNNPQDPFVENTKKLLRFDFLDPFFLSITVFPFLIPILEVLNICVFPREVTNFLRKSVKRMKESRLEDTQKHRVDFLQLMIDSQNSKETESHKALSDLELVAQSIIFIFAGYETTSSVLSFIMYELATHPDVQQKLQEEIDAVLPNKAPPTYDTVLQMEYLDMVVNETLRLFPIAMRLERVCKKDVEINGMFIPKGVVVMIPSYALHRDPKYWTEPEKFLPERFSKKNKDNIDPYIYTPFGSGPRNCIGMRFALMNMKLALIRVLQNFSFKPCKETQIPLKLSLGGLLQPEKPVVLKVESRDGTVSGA

[18] = Half life in monkey liver microsomes; type: ADME, Macaca mulatta, microsome; conditions: rhesus monkey
[19] = molecular target: Voltage-dependent L-type calcium channel subunit alpha-1C (Homo sapiens, UniProt Q13936); experiment: Inhibition of Cav1.2 (unknown origin)
Cytochrome P450 2C8 = molecular target: T1, Cytochrome P450 2C8 (Homo sapiens, UniProt P10632); experiment: Inhibition of microsomal CYP2C8 (unknown origin); type: ADME
T1 sequence (P10632 whole entry): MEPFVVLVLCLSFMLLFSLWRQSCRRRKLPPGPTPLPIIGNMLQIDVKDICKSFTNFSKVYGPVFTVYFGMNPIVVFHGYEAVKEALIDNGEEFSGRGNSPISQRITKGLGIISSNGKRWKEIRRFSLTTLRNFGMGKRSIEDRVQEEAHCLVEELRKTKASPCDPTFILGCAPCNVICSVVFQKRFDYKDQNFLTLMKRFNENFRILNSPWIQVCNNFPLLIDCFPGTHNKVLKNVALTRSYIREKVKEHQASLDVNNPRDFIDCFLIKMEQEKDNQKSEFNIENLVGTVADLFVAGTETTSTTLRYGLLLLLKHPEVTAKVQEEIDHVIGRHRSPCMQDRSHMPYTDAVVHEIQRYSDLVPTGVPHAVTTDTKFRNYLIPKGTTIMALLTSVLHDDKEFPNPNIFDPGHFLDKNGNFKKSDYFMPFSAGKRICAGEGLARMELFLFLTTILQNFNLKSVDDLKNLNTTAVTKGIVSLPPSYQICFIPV

[20] = Protein binding in human serum; type: ADME, cell-free; conditions: read-out: PB (converted)
[21] = Lipophilicity, log D of the compound by shake flask method; type: physicochemical; conditions: octanol/water
Hepatitis C virus [22] = experiment: Antiviral activity against HCV genotype 4a infected in human HuH7 cells after 3 days by luciferase reporter assay; type: functional, cell-based, Hepacivirus hominis; conditions: Huh-7, 72 h
[23] = Drug uptake in Sprague-Dawley rat liver at 6 mg/kg, po administered via gavage after 24 hrs by LC/MS/MS analysis; type: ADME, organism-based; conditions: read-out: Drug uptake
Summary of the method: (§2)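 Fasted rats were dosed orally in 90:10 PEG-400/ethanol; 6 h livers came from satellite animals. In the screening variant, n = 2 and plasma was taken to 6 h with livers at the terminal point. Livers were rinsed, blotted, weighed and homogenized in 2 volumes of 80% acetonitrile in HBSS per gram, then centrifuged. Supernatant and plasma were analysed by LC/MS/MS.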

[24] = Drug uptake in Sprague-Dawley rat liver at 6 mg/kg, po via gavage after 6 hrs by LC-MS/MS analysis; type: ADME, organism-based; conditions: read-out: Drug uptake; summary of the method: as §2
[25] = Volume of distribution at steady state in Sprague-Dawley rat at 2 mg/kg, iv by LC/MS/MS analysis; type: ADME, organism-based; conditions: Sprague-Dawley, in vivo, read-out: Vdss
Summary of the method: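 Rats received a 2 mg/kg IV dose in 90:10 PEG-400/ethanol as a 10 min constant-rate jugular infusion. Blood collected predose and at 10, 15, 30, 45, 60 min and 2, 4, 6, 8, 24 h; n = 3. Plasma analyzed by LC/MS/MS. Vss derived by noncompartmental analysis of IV data.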

Hepatitis C virus [26] = experiment: Antiviral activity against HCV genotype 1b infected in human HuH7 cells at >= 10 times antiviral EC50 after 3 days by luciferase reporter assay; type: functional, cell-based; conditions: Hepacivirus hominis
[27] = Half life in rat liver microsomes; type: ADME, microsome
[28] = AUC in Sprague-Dawley rat at 6 mg/kg, po administered via gavage by LC/MS/MS analysis; type: ADME, organism-based; conditions: in vivo; summary of the method: as §1

CNC(=O)c1c(-c2ccc(F)cc2)oc2ccc(-c3cc(C(=O)NC4(c5ncccn5)CC4)ccc3C)c(F)c12 [BMS-929075]
EC50 (Hepatitis C virus [1]): 0.009 µM
EC50 (Hepatitis C virus [2]): 0.481 µM
Ratio [3]: 10
Cmax [4]: 7.5 µM
Cmax [5]: 14.7 µM
half-life [6]: > 2 h
inhibition (INH) [7]: Not Active
IC50 [8]: 18 µM
Ratio EC50 (Hepatitis C virus [9]): 5.5
fraction unbound [10]: 0.003
EC50 (Hepatitis C virus [11]): 0.022 µM
Ratio EC50 (Hepatitis C virus [12]): 5.5
half-life [13]: > 2 h
CC50 [14]: > 12.5 µM
Tmax [15]: 4 h
Papp A→B [16]: > 100 nm/s
logD [17]: 5.09
IC50 (Cytochrome P450 3A4): > 13 µM
half-life [18]: > 2 h
inhibition (INH) [19]: Not Active
IC50 (Cytochrome P450 2C8): 6.7 µM
fraction unbound [20]: 0.018
logD [21]: 5.09
EC50 (Hepatitis C virus [22]): 0.003 µM
concentration at 24 h [23]: 1.12 µM
concentration at 6 h [24]: 15.1 µM
Vd [25]: 0.7 L/kg
Activity (Hepatitis C virus [26]): Active
half-life [27]: > 2 h
AUC [28]: 54.5 µM·h
